{
  "source": "ChEMBL document CHEMBL1123985",
  "about": "“Oral absorption of cephalosporin antibiotics. 1. Synthesis, biological properties, and oral bioavailability of 7-(arylacetamido)-3-chloro cephalosporins in animals” (J Med Chem, 1988)",
  "key": {"Klebsiella aerogenes": {"tested_on": "Klebsiella aerogenes", "assay": "Minimum inhibitory concentration against EB17 strain of Enterobacter aerogenes", "format": "functional"}, "Staphylococcus aureus [1]": {"tested_on": "Staphylococcus aureus", "assay": "Minimum inhibitory concentration against V41 strain of Staphylococcus aureus", "format": "functional"}, "Streptococcus pyogenes": {"tested_on": "Streptococcus pyogenes", "assay": "Minimum inhibitory concentration against Streptococcus pyogenes C203", "format": "functional"}, "Staphylococcus aureus [2]": {"tested_on": "Staphylococcus aureus", "assay": "Minimum inhibitory concentration against X1.1 strain of Staphylococcus aureus", "format": "functional"}, "Streptococcus pneumoniae": {"tested_on": "Streptococcus pneumoniae", "assay": "Minimum inhibitory concentration against Park strain of Streptococcus pneumoniae"}, "[3]": {"assay": "Oral bioavailability in mouse", "format": "ADME, organism-based", "settings": "in vivo", "method_in_brief": "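Male Cox mice given water and liquid diet overnight; 20 mg/kg in saline (2 mg/mL) sc or orally; urine from collection cages plus bladder contents over 2 h; activity by agar well assay with Bacillus subtilis ATCC 6633. Bioavailability from percent dose excreted in urine after oral vs parenteral dosing.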"}, "[4]": {"tested_on": "Staphylococcus epidermidis", "assay": "Minimum inhibitory concentration against 222 strain of Staphylococcus epidermidis", "format": "functional"}, "Salmonella": {"tested_on": "Salmonella", "assay": "Minimum inhibitory concentration against X514 strain of Salmonella", "format": "functional"}, "Staphylococcus aureus [5]": {"tested_on": "Staphylococcus aureus", "assay": "Minimum inhibitory concentration against S13E strain of Staphylococcus aureus", "format": "functional"}, "[6]": {"tested_on": "Staphylococcus epidermidis", "assay": "Minimum inhibitory concentration against Epil strain of Staphylococcus epidermidis", "format": "functional"}, "Klebsiella pneumoniae": {"tested_on": "Klebsiella pneumoniae", "assay": "Minimum inhibitory concentration against X68 strain of Klebsiella pneumoniae", "format": "functional"}, "Escherichia coli": {"tested_on": "Escherichia coli", "assay": "Minimum inhibitory concentration against EC14 strain Escherichia coli", "format": "functional"}, "[7]": {"assay": "Minimum inhibitory concentration against N9 strain of Shigella sonnei", "format": "functional"}, "Haemophilus influenzae [8]": {"tested_on": "Haemophilus influenzae", "assay": "Minimum inhibitory concentration against sens CL strain of Haemophilus influenzae", "format": "functional"}, "Haemophilus influenzae [9]": {"tested_on": "Haemophilus influenzae", "assay": "Minimum inhibitory concentration against res 76 strain of Haemophilus influenzae", "format": "functional"}},
  "data": [
    {"smiles": "CC1=C(C(=O)O)N2C(=O)[C@@H](NC(=O)COc3ccccc3)[C@H]2SC1", "values": [
      {"measurement": "MIC", "setting": "Klebsiella aerogenes", "value": "> 128", "unit": "µg/mL"},
      {"measurement": "MIC", "setting": "Staphylococcus aureus [1]", "value": 32, "unit": "µg/mL"},
      {"measurement": "MIC", "setting": "Streptococcus pyogenes", "value": 2, "unit": "µg/mL"},
      {"measurement": "MIC", "setting": "Staphylococcus aureus [2]", "value": 2, "unit": "µg/mL"},
      {"measurement": "MIC", "setting": "Streptococcus pneumoniae", "value": 2, "unit": "µg/mL"},
      {"measurement": "bioavailability", "setting": "[3]", "value": 37, "unit": "%"},
      {"measurement": "MIC", "setting": "[4]", "value": 4, "unit": "µg/mL"},
      {"measurement": "MIC", "setting": "Salmonella", "value": "> 128", "unit": "µg/mL"},
      {"measurement": "MIC", "setting": "Staphylococcus aureus [5]", "value": "> 128", "unit": "µg/mL"},
      {"measurement": "MIC", "setting": "[6]", "value": 16, "unit": "µg/mL"},
      {"measurement": "MIC", "setting": "Klebsiella pneumoniae", "value": "> 128", "unit": "µg/mL"},
      {"measurement": "MIC", "setting": "Escherichia coli", "value": "> 128", "unit": "µg/mL"},
      {"measurement": "MIC", "setting": "[7]", "value": "> 128", "unit": "µg/mL"},
      {"measurement": "MIC", "setting": "Haemophilus influenzae [8]", "value": 16, "unit": "µg/mL"},
      {"measurement": "MIC", "setting": "Haemophilus influenzae [9]", "value": 8, "unit": "µg/mL"}
    ]}
  ]
}
